# Hits are enriched below; roughly 3.7% of the tested compounds scored in any of these assays.
# Mdm2-MdmX inh – disrupts the human Mdm2-MdmX interaction; O15151+Q00987; inhibition, % at 8 µM; actives 3% (n = 330,000); AID 485346; SaOS-2 split-luciferase Mdm2/MdmX complementation, luminescence;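 active = inhibition of at least 50% at 8 µM in the primary screen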
# B2AR ag – agonists of human beta-2 adrenergic receptor inducing internalization | P07550 | Am2.2-beta2AR cells, FAP receptor internalization, flow cytometry | response, % (test concentration not listed) | actives 0.43% (n = 340,000) | AID 504454;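 active = response above a set limit, near 3 SD of response in nonfluorescent compounds, cut at about 42% in these data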
# CHOP UPR activ – apoptotic UPR (CHOP) activation; CHO-CHOP luciferase reporter, luminescence; percent of tunicamycin response over DMSO baseline; activation, % at 10 µM; actives 0.34% (n = 330,000); AID 449763;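 active = at 10 µM dose, activation of 40% or more, normalized to positive control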;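 note: 100% = tunicamycin at 10 µg/mL and 0% = DMSO alone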
#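 measured by = luciferase luminescence | assay system = CHO-CHOP cells, stable luciferase reporter of PERK-eIF2a-CHOP signalling | amount = 500 reporter cells seeded per well | timing = 6 h compound exposure at 37 °C after overnight seeding | controls = positive tunicamycin 10 µg/mL, negative DMSO alone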
# Mdm2 ligase inh – Mdm2 E3 ligase (human) inhibition; Q00987; cell-based MDM2 ubiquitination luciferase reporter, 2 h; 0 = plate control, 100 = twice control, blank-subtracted; signal enhancement, % at 5 µM; actives 0.11% (n = 210,000);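 active = signal enhancement of 30% or more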;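 note: luminescence tracks abundance of the self-degrading MDM2-luciferase fusion protein; higher signal means inhibition of MDM2 E3 ligase activity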
# Target sequence (Q00987 whole entry, looked up, the tested form may be a part): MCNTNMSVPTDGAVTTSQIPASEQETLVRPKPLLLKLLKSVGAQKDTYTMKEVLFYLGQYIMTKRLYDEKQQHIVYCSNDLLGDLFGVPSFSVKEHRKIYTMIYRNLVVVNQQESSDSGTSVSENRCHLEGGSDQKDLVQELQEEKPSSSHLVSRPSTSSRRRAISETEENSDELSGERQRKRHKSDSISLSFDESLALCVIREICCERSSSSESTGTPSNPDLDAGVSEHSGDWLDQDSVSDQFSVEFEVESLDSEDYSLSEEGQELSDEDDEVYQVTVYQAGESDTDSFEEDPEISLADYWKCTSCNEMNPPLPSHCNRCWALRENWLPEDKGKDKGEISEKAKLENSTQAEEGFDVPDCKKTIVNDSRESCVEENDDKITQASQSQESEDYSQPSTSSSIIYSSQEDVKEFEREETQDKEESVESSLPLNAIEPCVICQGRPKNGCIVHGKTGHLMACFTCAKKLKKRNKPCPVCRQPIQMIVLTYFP
#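 Assay system: stable mammalian line carrying autodegrading MDM2–luciferase fusion reporter; Input: 2000 cells in each well; Compound dosing: single-point 5 µM; Schedule: 2 h compound exposure at 37 °C; Signal: SteadyLite luciferase luminescence after 15 min room-temperature reagent incubation; Evaluation: % luminescence enhancement versus blank-corrected plate control mean; Benchmarks: plate controls and plate blanks.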
# Dynein transport – blocks dynein driven cargo transport along microtubules; 3617.4 mouse cells, GR-EGFP nuclear translocation imaging; test concentration mostly 20 µM; stimulated with dexamethasone, 1 µM; stronger effect = lower value; actives 0.47% (n = 220,000); z-score, hits read low; AID 1381;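 active = plate z-score of nuclear minus cytoplasmic receptor signal below a set negative limit, without overly bright fluorescence or cell loss, cut at about -3.5 in these data, passing the limit was not always enough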;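 note: z-score of nuclear minus cytoplasmic ring GR-EGFP intensity difference per well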
#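 medium = tetracycline-free induction medium containing charcoal-stripped FBS | probe or stimulus = dexamethasone, 1.0 µM final | timing = 48 h induction, then 1 h compound, then 30 min agonist, 37 °C | detection = automated 10x imaging of fixed Hoechst-stained cells | read-out basis = nuclear versus cytoplasmic GR-EGFP signal, averaged per well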
# UPR XBP1 act – adaptive UPR (XBP1) activation | CHO-XBP1 luciferase reporter, IRE1-XBP1 UPR activation, luminescence; percent of tunicamycin response, DMSO as zero | activation, % at 20 µM | actives 0.33% (n = 330,000);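 active = versus positive control, 20 µM dose yields 30% or more activation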;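 note: 100% = tunicamycin at 10 µg/mL and 0% = DMSO only wells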
#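 Material: IRE1-XBP1 luciferase reporter CHO line / Quantity: one thousand reporter cells per well / Buffer or medium: F12 with 10% serum / Compound: 20 µM single concentration, DMSO 1% / Times: 6 h treatment, 37 °C / Detection: Steady-Glo luciferase glow luminescence, 10 min after reagent addition / Benchmarks: tunicamycin high, DMSO low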
# Mdm2 MdmX conf – human Mdm2/MdmX binding inhibition, confirmed; inhibition, % at 8 µM; shares compounds with Mdm2-MdmX inh; luminescent assay; actives 55% (n = 10,000); in the data active = inhibition above about 40%
# FLuc counter – inhibits full-length luciferase, flagging false Mdm2/MdmX hits; shares compounds with Mdm2-MdmX inh; SaOS-2 full-length luciferase counterscreen, luminescence; inhibition, % at 8 µM; actives 77% (n = 6,200);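 active = mean inhibition at 8 µM reaching about 37%, which flags the compound as non-specific, limit read from the data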;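 note: p53-null SaOS-2 cells with luciferase driven by a doxycycline-inducible promoter; compound on cells about two nights before reading with doxycycline added after day one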
# * marks the source's active call; other numbers are inactive results; . = no result shown.
SMILES,Mdm2-MdmX inh,B2AR ag,CHOP UPR activ,Mdm2 ligase inh,Dynein transport,UPR XBP1 act,Mdm2 MdmX conf,FLuc counter
Cc1ccc2nc(-c3ccc4c(c3)OCCO4)cn2c1,94*,14,-10,-86,-0.35,-8,98*,55*
N/C(=N\OCc1ccc([N+](=O)[O-])cc1)c1ccccn1,76*,-4,-9,-86,-0.71,-10,67*,44*
COc1ccc2[nH]c(=O)c(CN(CCN3CCCC3)C(=O)Nc3ccccc3Cl)cc2c1,40,-3,-3,-17,.,3,.,.
CCCCn1c(=O)c2c(nc3n2CCCN3Cc2ccccc2)n(C)c1=O,20,6,2,.,.,-2,.,.
Cc1cc(-c2csc(NC(=O)c3cc4ccccc4o3)n2)c(C)n1C,9,8,0,-29,3.4,1,.,.
O=c1cc(-c2ccccc2Cl)oc2c(NS(=O)(=O)c3cc(Cl)cc(Cl)c3O)ccc(O)c12,98*,7,-1,.,0.68,-2,83*,43*
O=C(NCc1ccccn1)c1cc(-c2ccc(-c3ccccc3)cc2)nc2ccccc12,84*,4,2,-15,0.074,5,61*,54*
CN(N)c1ccc2c(C(F)(F)F)cc(C(F)(F)F)nc2n1,-13,-9,0,-7,-0.42,2,.,.
CCOC(=O)c1cn2c3c(c(F)c(F)cc3c1=O)SC(N1CCOCC1)=N2,.,.,.,.,-1.7,.,.,.
COc1ccc(C(=O)Oc2c(CN3CCOCC3)cc(Cl)c3cccnc23)cc1,55*,-1,0,-2,0.64,-1,35,43*
CC(C)C(=O)NC(c1ccco1)c1ccc2cccnc2c1O (centres undefined),82*,-7,17,0,-0.48,5,64*,24
CCOc1ccc2ccccc2c1C(=O)N1CCN(c2ccccc2)CC1,58*,-16,1,-12,-1,1,54*,51*
O=C(O)CCC(=O)N1CCN(S(=O)(=O)c2ccc3ccccc3c2)CC1,11,10,1,.,.,4,.,.
O=C1CCC[C@@H]2Cc3nc4cc5c(cc4cc3[C@@H]3CCN1[C@H]23)OCO5,.,-19,.,.,.,.,.,.
Cc1cc(NC(=O)CSc2ccc3nnc(CCNC(=O)c4ccccc4)n3n2)no1,22,-7,1,-7,-0.58,-2,.,.
CC(C)(C)C(=O)Nc1ccc(NC(=O)c2ccco2)nc1,90*,-1,-9,.,.,-12,92*,58*
O=C(CSc1ccc2nnc(-c3ccc(Cl)cc3)n2n1)N1CCCC1,0,-25,1,.,.,-6,.,.
CCc1nc(SCc2ccc(OCC(C)C)cc2)n[nH]1,-27,-8,6,.,.,-2,.,.
C#CCOCCOCCOCCNc1nc(N2CCN(C(=O)CCCCCCCCCCNC(=O)[C@H](CCCCN)n3cc(CCO)nn3)CC2)nc(N2CCN(C(=O)CCCCCCCCCCNC(=O)[C@H](CCCN=C(N)N)n3cc(C[C@@H](C)CC)nn3)CC2)n1,11,19,-2,.,.,1,.,.
Clc1ccc(CSc2ccc(-c3ccccn3)nn2)cc1,60*,-6,5,-4,0.29,-1,60*,43*
Cc1cccc(-c2nnn(Cc3nnc(NC(=O)c4ccccc4)s3)n2)c1,71*,3,3,-8,-0.79,1,-6,.
NS(=O)(=O)c1ccc(CCNC(=S)NC(=O)c2ccccc2Br)cc1,18,-3,-2,.,.,-1,.,.
Clc1cncc(Cl)c1N/N=C/c1ccncc1,65*,16,5,-36,-0.18,0,63*,28
Cc1cc(N2CCN(Cc3nc(-c4ccc(Cl)cc4)oc3C)CC2)cc(C)n1,64*,31,1,-8,0.15,-2,39,68*
O=c1oc(-c2ccccc2)cc(Cl)c1Cl,94*,51*,58*,.,.,2,81*,3

# From PubChem
